Source: ChEMBL document CHEMBL4184311, “Design, synthesis, and evaluation of simple phenol amides as ERRγ agonists” (Bioorg Med Chem Lett, 2018)
The source made the active and inactive calls. The rule behind the calls is not given here.

Columns and labels:
[1] = target: T1, Steroid hormone receptor ERR1 (Homo sapiens) (UniProt P11474); assay: Agonist activity at alphaHis-SUMO-tagged ERRalpha-LBD (unknown origin) assessed as decrease in RIP140 peptide recruitment by TR-FRET assay
T1 sequence (whole entry): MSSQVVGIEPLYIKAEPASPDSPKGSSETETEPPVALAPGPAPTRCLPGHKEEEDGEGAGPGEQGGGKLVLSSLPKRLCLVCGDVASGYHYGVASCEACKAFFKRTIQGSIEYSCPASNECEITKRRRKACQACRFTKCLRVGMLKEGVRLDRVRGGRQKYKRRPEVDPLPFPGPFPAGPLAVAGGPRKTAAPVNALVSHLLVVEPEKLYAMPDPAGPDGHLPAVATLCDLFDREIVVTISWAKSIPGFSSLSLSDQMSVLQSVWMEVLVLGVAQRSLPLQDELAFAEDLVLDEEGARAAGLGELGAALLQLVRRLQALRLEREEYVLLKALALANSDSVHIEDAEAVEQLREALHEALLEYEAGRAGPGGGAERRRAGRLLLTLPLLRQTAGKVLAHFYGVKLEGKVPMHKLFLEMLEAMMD
In short: (§1)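 Terbium/fluorescein TR-FRET read-out: excitation 340 nm, emission 520 nm (fluorescein) and 490 nm (terbium). The 520/490 nm ratio is expressed as fold change over a DMSO-only control and plotted against concentration to give EC50.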

[2] = Half life in rat liver microsomes at 1 uM in presence of NADPH by LC-MS/MS analysis; type: ADME, microsome
[3] = target: T2, Estrogen-related receptor gamma (Homo sapiens, UniProt P62508); assay: Agonist activity at human N-terminal alphaHis-SUMO-tagged ERRgamma-LBD (229 to 458 residues) expressed in Escherichia coli BL21 gold (DE3) cells assessed as decrease in RIP140 peptide recruitment after 2 hrs by TR-FRET assay; conditions: read-out: EC50
T2 sequence (P62508 whole entry): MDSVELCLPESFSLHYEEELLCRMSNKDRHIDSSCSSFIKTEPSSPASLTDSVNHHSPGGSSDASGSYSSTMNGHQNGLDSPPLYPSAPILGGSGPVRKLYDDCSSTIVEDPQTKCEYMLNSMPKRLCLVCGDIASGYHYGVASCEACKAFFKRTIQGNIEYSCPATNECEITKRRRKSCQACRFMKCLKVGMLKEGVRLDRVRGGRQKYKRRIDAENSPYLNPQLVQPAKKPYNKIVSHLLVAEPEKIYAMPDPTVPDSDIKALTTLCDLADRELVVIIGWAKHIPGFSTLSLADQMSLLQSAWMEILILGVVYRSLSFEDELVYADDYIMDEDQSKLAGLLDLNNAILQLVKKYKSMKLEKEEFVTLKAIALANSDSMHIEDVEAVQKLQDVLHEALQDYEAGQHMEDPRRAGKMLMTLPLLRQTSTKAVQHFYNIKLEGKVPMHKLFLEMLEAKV
In short: (§2)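 Terbium/fluorescein TR-FRET read-out: excitation 340 nm, emission 520 nm (fluorescein) and 490 nm (terbium). The 520/490 nm ratio is expressed as fold change over a DMSO-only control. Values are the arithmetic mean of at least two separate runs.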

[4] = target: T3, Steroid hormone receptor ERR2 (Homo sapiens, UniProt O95718); assay: Agonist activity at alphaHis-SUMO-tagged ERRbeta-LBD (unknown origin) assessed as decrease in RIP140 peptide recruitment by TR-FRET assay; in short: as §1
T3 sequence (O95718 whole entry): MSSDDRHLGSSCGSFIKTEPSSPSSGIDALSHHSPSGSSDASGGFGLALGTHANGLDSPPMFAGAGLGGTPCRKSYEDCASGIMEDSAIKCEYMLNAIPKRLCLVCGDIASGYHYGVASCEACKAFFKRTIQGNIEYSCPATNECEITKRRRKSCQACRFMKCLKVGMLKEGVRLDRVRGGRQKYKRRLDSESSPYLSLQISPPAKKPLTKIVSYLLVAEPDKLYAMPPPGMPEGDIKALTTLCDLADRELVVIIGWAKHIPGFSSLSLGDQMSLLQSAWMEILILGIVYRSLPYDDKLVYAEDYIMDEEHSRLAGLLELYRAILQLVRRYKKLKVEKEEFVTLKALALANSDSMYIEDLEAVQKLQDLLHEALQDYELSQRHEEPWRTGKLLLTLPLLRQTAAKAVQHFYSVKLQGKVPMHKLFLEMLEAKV

[5] = Half life in human liver microsomes at 1 uM in presence of NADPH by LC-MS/MS analysis; type: ADME, microsome
[6] = Half life in mouse liver microsomes at 1 uM in presence of NADPH by LC-MS/MS analysis; type: ADME, microsome
[7] = target: T2, Estrogen-related receptor gamma; assay: Inverse agonist activity at human N-terminal alphaHis-SUMO-tagged ERRgamma-LBD (229 to 458 residues) expressed in Escherichia coli BL21 gold (DE3) cells assessed as decrease in RIP140 peptide recruitment after 2 hrs by TR-FRET assay; in short: as §2
[8] = target: T2, Estrogen-related receptor gamma; assay: Partial agonist activity at human N-terminal alphaHis-SUMO-tagged ERRgamma-LBD (229 to 458 residues) expressed in Escherichia coli BL21 gold (DE3) cells assessed as increase in RIP140 peptide recruitment after 2 hrs by TR-FRET assay
Homo sapiens = organism: Homo sapiens; assay: Selectivity ratio of EC50 for alphaHis-SUMO-tagged ERRbeta-LBD (unknown origin) to EC50 for human N-terminal alphaHis-SUMO-tagged ERRgamma-LBD (229 to 458 residues) expressed in Escherichia coli BL21 gold (DE3) cells
[9] = target: T2, Estrogen-related receptor gamma; assay: Agonist activity at Gal4 fused ERRgamma-LBD (unknown origin) expressed in HEK293T cells after 20 hrs by UAS-luciferase reporter gene assay; type: cell-based
In short: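 HEK293T cells carrying Gal4-ERRγ fusion with UAS-luciferase reporter; compounds run as concentration-response curves; counterscreened in parallel against Gal4-VP16::UAS-Luc to flag non-specific activation.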

Row | Activity [1] | t1/2 [2] [min] | EC50 [3] [µM] | EC50 [4] [µM] | t1/2 [5] [min] | t1/2 [6] [min] | EC50 [7] [µM] | EC50 [8] [µM] | EC50 [9] [µM] | SMILES | Ratio EC50 (Homo sapiens)
1 | inactive |  | 0.95 | 2.7 |  |  |  |  |  | CC(C)(C)c1ccc(CCNC(=O)Cc2ccc(O)cc2)cc1 | 
2 | inactive | 1.6 | 0.7 | 0.09 | 6.8 | 3.3 |  |  | 4.7 | CC(C)(C)c1ccc(CCNC(=O)c2ccc(O)cc2)cc1 | 7 to 8
3 |  | 1.5 | 0.76 | 0.02 | 3.6 | 1.5 |  |  |  | Cc1cc(O)ccc1C(=O)NCCc1ccc(C(C)(C)C)cc1 | 30 to 40

Further lines, the compound ahead of its results:

Row | SMILES | Activity [1] | t1/2 [2] [min] | EC50 [3] [µM] | EC50 [4] [µM] | t1/2 [5] [min] | t1/2 [6] [min] | EC50 [7] [µM] | EC50 [8] [µM] | EC50 [9] [µM] | Ratio EC50 (Homo sapiens)
4 | CCN(CC)c1ccc(CCNC(=O)c2ccc(O)cc2)cc1 | inactive | 3.9 | 0.39 | 0.63 | 3.1 | 2.2 |  |  |  | 
5 | CC(C)(C)c1ccc(CCNC(=O)c2ccccc2O)cc1 |  |  |  |  |  |  | 2.9 |  |  | 
6 | CC(C)(C)c1ccc(CCNC(=O)c2ccc(O)cc2N)cc1 |  |  |  | 0.045 |  |  |  | 0.3 |  | 7 to 8
7 | CC(C)(C)c1ccc(CCNC(=O)c2ccc(O)cc2Cl)cc1 |  | 1.1 | 0.95 | 0.031 | 2.9 | 1.2 |  |  |  | 30 to 40
